Converted amounts (≈) assume the structure as drawn.
Key:
Candida albicans [1] = test: Antifungal activity against fluconazole-resistant Candida albicans CaR assessed as reduction in fungal growth incubated for 24 hrs by serial dilution method; format: functional
Method in brief: (§1)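 Fluconazole-resistant C. albicans clinical isolates (17# and CaR from AIDS patients; 632, 901, 904 from clinic) tested by CLSI broth dilution MIC in RPMI 1640 buffered to pH 7.0 with MOPS. Compounds dissolved in DMSO, serially diluted to final 0.03–16 or 0.125–64 μg/mL; inoculum 1–5 × 10^3 CFU/mL; 35 °C, 24 h. MIC = lowest concentration inhibiting visible growth; fluconazole and itraconazole as controls.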

Candida albicans [2] = test: Antifungal activity against Candida albicans SC5314 assessed as reduction in fungal growth incubated for 24 hrs by serial dilution method; format: functional; conditions: SC5314, 24 h
Method in brief: (§2)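 MIC by CLSI broth microdilution in RPMI 1640 buffered to pH 7.0 with MOPS. Compounds dissolved in DMSO and serially diluted to final 0.03–16 or 0.125–64 µg/mL. Inoculum 1–5 × 10^3 CFU/mL. Incubation 35 °C, 24 h. Drug-free growth and fungus-free blank controls. MIC is the lowest concentration preventing visible growth.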

Candida albicans [3] = test: Antifungal activity against Candida albicans GIM 2.194 assessed as reduction in fungal growth incubated for 24 hrs by serial dilution method; format: functional; conditions: GIM 2.194, 24 h; method in brief: as §2
Candida tropicalis = test: Antifungal activity against Candida tropicalis GIM 2.183 assessed as reduction in fungal growth incubated for 24 hrs by serial dilution method; format: functional; conditions: GIM 2.183, 24 h; method in brief: as §2
Nakaseomyces glabratus = test: Antifungal activity against Candida glabrata assessed as reduction in fungal growth incubated for 24 hrs by serial dilution method; format: functional; method in brief: as §2
Candida parapsilosis = test: Antifungal activity against Candida parapsilosis GIM 2.190 assessed as reduction in fungal growth incubated for 24 hrs by serial dilution method; format: functional; conditions: Lodderomyces parapsilosis, GIM 2.190, 24 h; method in brief: as §2
Candida albicans [4] = test: Antifungal activity against fluconazole-resistant Candida albicans 17 assessed as reduction in fungal growth incubated for 24 hrs by serial dilution method; format: functional; conditions: Candida albicans, 17, 24 h; method in brief: as §1
Candida albicans [5] = test: Antifungal activity against fluconazole-resistant Candida albicans 632 assessed as reduction in fungal growth incubated for 24 hrs by serial dilution method; format: functional; conditions: Candida albicans, 632, 24 h; method in brief: as §1
Candida albicans [6] = test: Antifungal activity against fluconazole-resistant Candida albicans 901 assessed as reduction in fungal growth incubated for 24 hrs by serial dilution method; format: functional; conditions: Candida albicans, 901, 24 h; method in brief: as §1
Candida albicans [7] = test: Antifungal activity against fluconazole-resistant Candida albicans 904 assessed as reduction in fungal growth incubated for 24 hrs by serial dilution method; format: functional; conditions: Candida albicans, 904, 24 h; method in brief: as §1
[8] = Cytotoxicity against human A549 cells assessed as cell survival at 0.08 uM/l incubated for 24 hrs by MTT assay relative to control; format: cell-based; conditions: read-out: Activity
Method in brief: (§3)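 A549 cells were seeded at 3000 per well in RPMI 1640 and held 16 h at 37 °C, 5% CO2. Medium was then replaced with medium holding DMSO-dissolved compound at final 0.08, 0.4, 2.0 or 10 µM/L and incubated 24 h. MTT was added for 4 h and absorbance read at 490 nm to give survival.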

[9] = Cytotoxicity against human A549 cells assessed as cell survival at 0.4 uM/l incubated for 24 hrs by MTT assay relative to control; format: cell-based; conditions: read-out: Activity; method in brief: as §3
[10] = Cytotoxicity against human A549 cells assessed as cell survival at 2 uM/l incubated for 24 hrs by MTT assay relative to control; format: cell-based; conditions: read-out: Activity; method in brief: as §3
[11] = Cytotoxicity against human A549 cells assessed as cell survival at 10 uM/l incubated for 24 hrs by MTT assay relative to control; format: cell-based; conditions: read-out: Activity; method in brief: as §3
[12] = target: T1, Lanosterol 14-alpha demethylase (Candida albicans (strain SC5314 / ATCC MYA-2876) (Yeast), UniProt P10613); test: Inhibition of Candida albicans CYP51 assessed as increase in lanosterol level at 0.015 ug/ml incubated for 18 hrs by GC/MS analysis relative to control; set-up: scale not given: the % may be the effect or the level left
T1 sequence (P10613 whole entry): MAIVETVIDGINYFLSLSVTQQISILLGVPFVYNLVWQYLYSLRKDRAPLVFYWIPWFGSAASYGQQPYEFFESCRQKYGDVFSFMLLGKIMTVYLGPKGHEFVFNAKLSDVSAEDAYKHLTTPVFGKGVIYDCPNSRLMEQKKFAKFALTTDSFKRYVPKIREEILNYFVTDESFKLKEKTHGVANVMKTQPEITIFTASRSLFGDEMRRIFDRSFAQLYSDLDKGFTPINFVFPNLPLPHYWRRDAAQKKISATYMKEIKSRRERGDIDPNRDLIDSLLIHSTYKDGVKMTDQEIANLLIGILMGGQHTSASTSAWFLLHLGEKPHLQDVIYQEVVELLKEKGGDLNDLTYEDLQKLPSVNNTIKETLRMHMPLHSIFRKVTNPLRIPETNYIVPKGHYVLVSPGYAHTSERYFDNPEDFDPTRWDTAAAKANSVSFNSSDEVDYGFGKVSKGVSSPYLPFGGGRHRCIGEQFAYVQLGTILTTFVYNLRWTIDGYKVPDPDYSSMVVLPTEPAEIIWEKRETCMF
Method in brief: (§4)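 C. albicans SC5314 was grown in RPMI 1640 with 0.015 µg/mL compound, or fluconazole 0.25 µg/mL, about 18 h at 30 °C with shaking at 200 rpm. Cells were pelleted and washed with PBS, then saponified 60 min at 80 °C in ethanol/pyrogallol/60% KOH. Nonsaponifiable sterols were extracted three times with heptane and analysed by GC-MS.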

[13] = target: T1, Lanosterol 14-alpha demethylase; test: Inhibition of Candida albicans CYP51 assessed as ergosterol level at 0.015 ug/ml incubated for 18 hrs by GC/MS analysis (reference value: 100%); set-up: scale not given: the % may be the effect or the level left; method in brief: as §4
[14] = target: T1, Lanosterol 14-alpha demethylase; test: Inhibition of Candida albicans CYP51 assessed as increase in eburicol level at 0.015 ug/ml incubated for 18 hrs by GC/MS analysis relative to control; set-up: scale not given: the % may be the effect or the level left; method in brief: as §4
[15] = target: T1, Lanosterol 14-alpha demethylase; test: Inhibition of Candida albicans CYP51 assessed as increase in 14alpha-methyl ergosta-8,24(28)-dien-3beta,6alpha-diol level at 0.015 ug/ml incubated for 18 hrs by GC/MS analysis relative to control; set-up: scale not given: the % may be the effect or the level left; method in brief: as §4
[16] = target: T1, Lanosterol 14-alpha demethylase; test: Inhibition of Candida albicans CYP51 assessed as increase in sterol level at 0.015 ug/ml incubated for 18 hrs by GC/MS analysis relative to control; set-up: scale not given: the % may be the effect or the level left; method in brief: as §4
[17] = target: T1, Lanosterol 14-alpha demethylase; test: Inhibition of Candida albicans CYP51 assessed as increase in lanosterol level at 0.25 ug/ml incubated for 18 hrs by GC/MS analysis relative to control; set-up: scale not given: the % may be the effect or the level left
Method in brief: (§5)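 Candida albicans SC5314 grown in RPMI 1640 with agitation (200 rpm) for ~18 h at 30 °C, with 0.25 µg/mL fluconazole as a comparator alongside the test compound. Cells were pelleted (3000g, 10 min), PBS-washed thrice, and saponified 60 min at 80 °C in ethanol, ethanolic pyrogallol and 60% KOH. Nonsaponifiable sterols were extracted thrice with heptane and profiled by GC-MS.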

[18] = target: T1, Lanosterol 14-alpha demethylase; test: Inhibition of Candida albicans CYP51 assessed as ergosterol level at 0.25 ug/ml incubated for 18 hrs by GC/MS analysis (reference value: 100%); set-up: scale not given: the % may be the effect or the level left; method in brief: as §5
[19] = target: T1, Lanosterol 14-alpha demethylase; test: Inhibition of Candida albicans CYP51 assessed as increase in eburicol level at 0.25 ug/ml incubated for 18 hrs by GC/MS analysis relative to control; set-up: scale not given: the % may be the effect or the level left; method in brief: as §5
[20] = target: T1, Lanosterol 14-alpha demethylase; test: Inhibition of Candida albicans CYP51 assessed as increase in 14alpha-methyl ergosta-8,24(28)-dien-3beta,6alpha-diol level at 0.25 ug/ml incubated for 18 hrs by GC/MS analysis relative to control; set-up: scale not given: the % may be the effect or the level left; method in brief: as §5
[21] = target: T1, Lanosterol 14-alpha demethylase; test: Inhibition of Candida albicans CYP51 assessed as increase in sterol level at 0.25 ug/ml incubated for 18 hrs by GC/MS analysis relative to control; set-up: scale not given: the % may be the effect or the level left; method in brief: as §5

| SMILES | MIC (Candida albicans [1]) | MIC (Candida albicans [2]) | MIC (Candida albicans [3]) | MIC (Candida tropicalis) | MIC (Nakaseomyces glabratus) | MIC (Candida parapsilosis) | MIC (Candida albicans [4]) | MIC (Candida albicans [5]) | MIC (Candida albicans [6]) | MIC (Candida albicans [7]) | viability at 24 h, 0.08 µM [8] | viability at 24 h, 0.4 µM [9] | viability at 24 h, 2 µM [10] | viability at 24 h, 10 µM [11] | further results |
| --- | --- | --- | --- | --- | --- | --- | --- | --- | --- | --- | --- | --- | --- | --- | --- |
| O=C(NC(Cn1ccnc1)C(=O)c1ccc(F)cc1)c1ccc(-c2ccccc2)cc1F (stereo not given) | 2 µg/mL (≈ 4.64 µM) | 0.06 µg/mL (≈ 0.139 µM) | 0.25 µg/mL (≈ 0.579 µM) | 0.125 µg/mL (≈ 0.29 µM) | 0.125 µg/mL (≈ 0.29 µM) | 0.125 µg/mL (≈ 0.29 µM) | 2 µg/mL (≈ 4.64 µM) | > 64 µg/mL | > 64 µg/mL | 8 µg/mL (≈ 18.5 µM) | 100% | 100% | 100% | 86.8% | – |
| Cc1ccc(C(=O)C(Cn2ccnc2)NC(=O)c2ccc(-c3ccccc3)c(F)c2)cc1 (stereo not given) | 1 µg/mL (≈ 2.34 µM) | 0.03 µg/mL (≈ 0.0702 µM) | 0.06 µg/mL (≈ 0.14 µM) | 0.03 µg/mL (≈ 0.0702 µM) | 0.125 µg/mL (≈ 0.292 µM) | 0.125 µg/mL (≈ 0.292 µM) | 2 µg/mL (≈ 4.68 µM) | 16 µg/mL (≈ 37.4 µM) | 16 µg/mL (≈ 37.4 µM) | 16 µg/mL (≈ 37.4 µM) | 100% | 100% | 97% | 92.5% | Activity [12]: 23.17%; Activity [13]: 41.99%; Activity [14]: 9.56%; Activity [15]: 13.26%; Activity [16]: 3.04 to 5.85% |
| O=C(NC(Cn1ccnc1)C(=O)c1cccc(Cl)c1)c1ccc(-c2ccccc2)cc1 (stereo not given) | > 64 µg/mL | 0.03 µg/mL (≈ 0.0698 µM) | 0.06 µg/mL (≈ 0.14 µM) | 0.03 µg/mL (≈ 0.0698 µM) | 0.125 µg/mL (≈ 0.291 µM) | 0.125 µg/mL (≈ 0.291 µM) | > 64 µg/mL | 4 µg/mL (≈ 9.3 µM) | 1 µg/mL (≈ 2.33 µM) | 4 µg/mL (≈ 9.3 µM) | 100% | 97.4% | 97.2% | 96.3% | – |
| O=C(NC(Cn1ccnc1)C(=O)c1ccccc1F)c1ccc(-c2ccccc2)cc1 (stereo not given) | 1 µg/mL (≈ 2.42 µM) | 0.125 µg/mL (≈ 0.302 µM) | 0.125 µg/mL (≈ 0.302 µM) | 1 µg/mL (≈ 2.42 µM) | 2 µg/mL (≈ 4.84 µM) | 0.125 µg/mL (≈ 0.302 µM) | 8 µg/mL (≈ 19.3 µM) | 0.5 µg/mL (≈ 1.21 µM) | 0.25 µg/mL (≈ 0.605 µM) | < 0.125 µg/mL | 100% | 100% | 100% | 100% | – |
| OC(Cn1cncn1)(Cn1cncn1)c1ccc(F)cc1F [FLUCONAZOLE] | > 64 µg/mL | 0.5 µg/mL (≈ 1.63 µM) | 2 µg/mL (≈ 6.53 µM) | 0.5 µg/mL (≈ 1.63 µM) | 4 µg/mL (≈ 13.1 µM) | 2 µg/mL (≈ 6.53 µM) | > 64 µg/mL | > 64 µg/mL | > 64 µg/mL | > 64 µg/mL | 100% | 99.1% | 95.7% | 95.3% | Activity [17]: 16.74%; Activity [18]: 63%; Activity [19]: 4.27%; Activity [20]: 5.15%; Activity [21]: 1.54 to 5.07% |

Reference: ChEMBL document CHEMBL4406852, “Combating fluconazole-resistant fungi with novel β-azole-phenylacetone derivatives” (Eur J Med Chem, 2019)
